The values that follow come from ChEMBL document CHEMBL1806469, “Design, synthesis, and antiproliferative activity of new 1H-pyrrolo[3,2-c]pyridine derivatives against melanoma cell lines” (Eur J Med Chem, 2011).

One experiment concerns A-375. Description: Antiproliferation activity against human A375P cells after 48 hrs by MTT assay in presence of fetal bovine serum. It is filed as functional, cell-based. The following applies: A-375, 48 h. In outline:
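A375P cells kept in DMEM with 10% FBS and 1% penicillin/streptomycin at 37 °C, 5% CO2. Plated at 5 × 10³ cells/well, left 24 h, then given 12 concentrations (3-fold serial dilution) for 48 h. Viability read by MTT reduction at 590 nm. IC50 from the dose-response curve; each compound tested in triplicate.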

For a further experiment, the system named is NIH3T3. Description: Antiproliferation activity against mouse NIH/3T3 cells after 48 hrs by MTT assay in presence of bovine calf serum. The class given is cell-based. To be noted: NIH3T3, 48 h.
For the next experiment, the system named is SK-MEL-2. Description: Antiproliferation activity against human SK-MEL-2 cells after 48 hrs by SRB assay. It is filed as functional, cell-based. The following applies: SK-MEL-2, 48 h. Summed up:
(§1)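 Run by the NCI. Cells grown in RPMI 1640 with 5% FBS and 2 mM glutamine, plated at 5000–40,000 cells/well by doubling time, and left 24 h at 37 °C, 5% CO2. Time-zero plates fixed with TCA. Drug (DMSO stock) given at five concentrations for 48 h. Cells fixed with cold TCA (final 10%), stained with 0.4% SRB, and read at 515 nm. IC50 taken as 50% reduction in net protein increase versus control.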
(In SRB staining, fixed cells bind dye roughly in proportion to their protein.)

A further experiment deals with SK-MEL-5. Description: Antiproliferation activity against human SK-MEL-5 cells after 48 hrs by SRB assay. It is filed as functional, cell-based. To be noted: SK-MEL-5, 48 h. In outline:
as §1

The next experiment concerns UACC-62. Description: Antiproliferation activity against human UACC62 cells after 48 hrs by SRB assay. The class given is functional, cell-based. The following applies: UACC-62, 48 h. Summed up:
as §1

For another experiment, the system named is LOX IMVI. Description: Antiproliferation activity against human LOXIMVI cells after 48 hrs by SRB assay. It is filed as functional, cell-based. In outline: as §1
The test system of a further experiment is Malme-3M. Description: Antiproliferation activity against human MALME-3M cells after 48 hrs by SRB assay. The class given is functional, cell-based. Summed up: as §1
The subject of the next experiment is M14. Description: Antiproliferation activity against human M14 cells after 48 hrs by SRB assay. The class given is functional, cell-based. The following applies: M14, 48 h. Summed up: as §1
The subject of the next experiment is MDA-MB-435. Description: Antiproliferation activity against human MDA-MB-435 cells after 48 hrs by SRB assay. The class given is functional, cell-based. To be noted: MDA-MB-435, 48 h. In outline: as §1
The next experiment has as its system SK-MEL-28. Description: Antiproliferation activity against human SK-MEL-28 cells after 48 hrs by SRB assay. The class given is functional, cell-based. To be noted: SK-MEL-28, 48 h. Summed up: as §1
The next experiment deals with UACC-257. Description: Antiproliferation activity against human UACC257 cells after 48 hrs by SRB assay. It is filed as functional, cell-based. The following applies: UACC-257, 48 h. Summed up:
as §1

`Nc1nccc2c1ccn2-c1ccc(NC(=O)Nc2cccc(C(F)(F)F)c2)cc1`: the concentration for half-maximal inhibition (IC50) (as a rule, the concentration needed to halve the response being measured) in the experiment on A-375 came to 5.4 µM.
For `O=C(Nc1ccc(-n2ccc3c(NC(=O)c4ccccc4)nccc32)cc1)Nc1ccc(Cl)c(Cl)c1`, the IC50 with A-375 turned out to be 0.2 µM; in the experiment with NIH3T3, 11.5 µM.
In the case of `O=C(Nc1ccc(-n2ccc3c(NC(=O)c4ccccc4)nccc32)cc1)Nc1ccc(Cl)c(C(F)(F)F)c1`, the IC50 in the experiment on A-375 is 2.4 µM.
With `CCN1CCN(Cc2ccc(NC(=O)Nc3ccc(-n4ccc5c(NC(=O)c6ccccc6)nccc54)cc3)cc2C(F)(F)F)CC1`, the IC50 with SK-MEL-2 was determined as 3.62 µM; in the experiment on SK-MEL-5, 0.764 µM; in the experiment with UACC-62 it was 1.27 µM; in the experiment with A-375, 0.095 µM; in the experiment with NIH3T3, 0.98 µM; in the experiment with LOX IMVI, 0.481 µM. Further, the IC50 in the experiment on Malme-3M amounted to 1.54 µM; in the experiment with M14, 1.22 µM; with MDA-MB-435, 0.894 µM; in the experiment on SK-MEL-28, 1.29 µM; in the experiment on UACC-257 it was 1.59 µM.
`Cc1cc(NC(=O)c2ccc(N3CCOCC3)c(C(F)(F)F)c2)ccc1-n1ccc2c(NC(=O)c3ccccc3)nccc21`: in the experiment with A-375, the IC50 is > 10 µM.
Same read-out and setting: next, `Nc1nccc2c1ccn2-c1ccc(NC(=O)Nc2ccc(Cl)c(C(F)(F)F)c2)cc1`: 8 µM.
Turning to `O=C(Nc1ccc(-n2ccc3c(NC(=O)c4ccccc4)nccc32)cc1)Nc1cccc(Cl)c1Cl`, the IC50 in the experiment on A-375 was > 10 µM.
Turning to `O=C(Nc1nccc2c1ccn2-c1ccc(NC(=O)c2ccc(-c3cc(C(F)(F)F)ccc3Cl)o2)cc1)c1ccccc1`, the 50% inhibitory concentration (IC50) in the experiment with A-375 is 1 µM; with NIH3T3, 15.9 µM.
`Nc1nccc2c1ccn2-c1ccc(NC(=O)c2ccc(N3CCOCC3)c(C(F)(F)F)c2)cc1`: in the experiment on A-375, the IC50 was 6.2 µM.
For the compound `O=C(Nc1ccc(-n2ccc3c(NC(=O)c4ccccc4)nccc32)cc1)Nc1cccc(C(F)(F)F)c1`, the IC50 with A-375 came out at 7 µM.
The same measure, in the same setting: next, `Nc1nccc2c1ccn2-c1ccc(NC(=O)c2ccc(Cl)c(C(F)(F)F)c2)cc1`: 3.8 µM.
In the case of `O=C(Nc1ccc(-n2ccc3c(NC(=O)c4ccccc4)nccc32)cc1)c1cccc(C(F)(F)F)c1`, the IC50 in the experiment on A-375 was 0.1 µM; with NIH3T3 it was 0.05 µM.
Consider `Cc1cc(NC(=O)c2cccc(C(F)(F)F)c2)ccc1-n1ccc2c(NC(=O)c3ccccc3)nccc21`, for which, in the experiment on A-375, the IC50 is > 10 µM.
As to `O=C(Nc1ccc(-n2ccc3c(NC(=O)c4ccccc4)nccc32)cc1)c1cc(N2CCOCC2)cc(C(F)(F)F)c1`, the values for the half-inhibitory concentration (IC50) with A-375 and in the experiment with NIH3T3 were 0.3 µM and 0.27 µM, respectively.
On to `Cc1cc(NC(=O)Nc2cccc(Cl)c2Cl)ccc1-n1ccc2c(NC(=O)c3ccccc3)nccc21`, for which the IC50 in the experiment on A-375 was > 10 µM.
Take `O=C(Nc1ccc(-n2ccc3c(NC(=O)c4ccccc4)nccc32)cc1)c1ccc(Cl)c(C(F)(F)F)c1`: the IC50 in the experiment with A-375 came to 0.0164 µM; with NIH3T3, 5.65 µM.
With `Cc1cc(NC(=O)c2ccc(Cl)c(C(F)(F)F)c2)ccc1-n1ccc2c(NC(=O)c3ccccc3)nccc21`, the IC50 in the experiment with A-375 turned out to be 2.7 µM.
On to `CNC(=O)c1cc(Oc2ccc(NC(=O)Nc3ccc(Cl)c(C(F)(F)F)c3)cc2)ccn1` [SORAFENIB], for which the IC50 was determined as 5.6 µM in the experiment with A-375 and 24.8 µM in the experiment with NIH3T3.
As to `Cc1cn(-c2cc(C(=O)Nc3ccc(-n4ccc5c(NC(=O)c6ccccc6)nccc54)cc3)cc(C(F)(F)F)c2)cn1`, the IC50 in the experiment with A-375 was found to be 0.8 µM; in the experiment on NIH3T3, 5.57 µM.
Turning to `O=C(Nc1ccc(-n2ccc3c(NC(=O)c4ccccc4)nccc32)cc1)c1ccc(N2CCOCC2)c(C(F)(F)F)c1`, the IC50 in the experiment with SK-MEL-2 was 0.637 µM; with SK-MEL-5, 0.138 µM; in the experiment on UACC-62, 0.485 µM; in the experiment with A-375, 0.007 µM; in the experiment with NIH3T3, 1.74 µM; in the experiment on LOX IMVI it was 0.0456 µM. Moreover, the half-inhibitory concentration (IC50) in the experiment on Malme-3M was 11.5 µM; in the experiment with M14, 0.763 µM; with MDA-MB-435 it was 0.119 µM; with SK-MEL-28 it was 0.292 µM; with UACC-257 it was 1.98 µM.
With `O=C(Nc1ccc(-n2ccc3c(NC(=O)c4ccccc4)nccc32)cc1)Nc1cc(C(F)(F)F)cc(C(F)(F)F)c1`, the IC50 with A-375 was 1.8 µM.
